Data reported in ChEMBL document CHEMBL4480400, “Development of an N-Acyl Amino Acid That Selectively Inhibits the Glycine Transporter 2 To Produce Analgesia in a Rat Model of Chronic Pain” (J Med Chem, 2019).
Active and inactive are the calls of the source.

What was measured:
[1] = Degradation half life in rat liver microsomes at 1 uM by LC-MS/MS analysis; assay type: ADME, Microsome
Outline: (§1)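 Human or rat liver microsomes (0.4 mg/mL protein final) in 0.1 M phosphate buffer pH 7.4 with 1 μM compound at 37°C. Reaction started with an NADPH-regenerating system plus MgCl2. Samples were quenched with ice-cold acetonitrile at time points over 60 min. Remaining parent was measured by LC-MS, and the first-order depletion rate constant came from an exponential decay fit.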

[2] = molecular target: T1, Sodium- and chloride-dependent glycine transporter 2 (Homo sapiens) (UniProt Q9Y345); assay: Inhibition of recombinant human GlyT2a expressed in Xenopus laevis oocytes assessed as reduction in channel current by two-electrode voltage clamp electrophysiology relative to control; assay type: cell-based
T1 sequence (whole entry): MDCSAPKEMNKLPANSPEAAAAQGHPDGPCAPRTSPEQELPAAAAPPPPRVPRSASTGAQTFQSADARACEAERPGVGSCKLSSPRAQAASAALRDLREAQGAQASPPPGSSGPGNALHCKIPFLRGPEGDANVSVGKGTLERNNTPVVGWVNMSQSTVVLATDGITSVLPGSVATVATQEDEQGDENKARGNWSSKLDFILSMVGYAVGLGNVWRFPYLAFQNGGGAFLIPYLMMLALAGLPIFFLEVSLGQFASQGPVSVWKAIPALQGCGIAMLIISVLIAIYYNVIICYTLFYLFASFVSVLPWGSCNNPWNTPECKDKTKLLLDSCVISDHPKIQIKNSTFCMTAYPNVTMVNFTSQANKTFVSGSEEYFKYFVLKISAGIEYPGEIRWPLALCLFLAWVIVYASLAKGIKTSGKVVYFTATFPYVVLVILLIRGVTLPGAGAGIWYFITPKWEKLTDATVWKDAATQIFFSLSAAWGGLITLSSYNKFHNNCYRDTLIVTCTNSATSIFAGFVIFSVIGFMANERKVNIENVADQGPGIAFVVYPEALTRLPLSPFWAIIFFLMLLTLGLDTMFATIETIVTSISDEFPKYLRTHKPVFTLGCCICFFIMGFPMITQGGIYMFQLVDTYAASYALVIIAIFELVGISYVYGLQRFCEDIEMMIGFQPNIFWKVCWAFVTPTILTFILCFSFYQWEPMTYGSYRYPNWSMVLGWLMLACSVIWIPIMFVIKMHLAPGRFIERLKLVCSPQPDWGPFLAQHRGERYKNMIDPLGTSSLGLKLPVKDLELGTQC

[3] = molecular target: T1, Sodium- and chloride-dependent glycine transporter 2 (Homo sapiens); assay: Inhibition of recombinant human GlyT2a expressed in Xenopus laevis oocytes assessed as reduction in channel current at 10 nM by two-electrode voltage clamp electrophysiology; assay type: cell-based
Outline: (§2)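 GlyT2-expressing oocytes under two-electrode voltage clamp at -60 mV. Glycine concentration responses were run first without inhibitor, then after 2 min pre-application of inhibitor (10 nM, 30 nM or 1 μM) in ND96, followed by increasing glycine. Plateau currents were normalised to each cell's Imax at 300 μM glycine without inhibitor. ANOVA was applied to EC50 and Imax.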

[4] = molecular target: T1, Sodium- and chloride-dependent glycine transporter 2 (Homo sapiens); assay: Inhibition of recombinant human GlyT2a expressed in Xenopus laevis oocytes assessed as reduction in channel current at 1 uM by two-electrode voltage clamp electrophysiology; assay type: cell-based; outline: as §2
[5] = Degradation half life in rat plasma at 1000 ng/ml by LC-MS/MS analysis; assay type: ADME, cell-free
Outline: (§3)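 Pooled human plasma (3 donors) or pooled male Sprague-Dawley rat plasma, thawed at 37°C. Spiked to a nominal 1000 ng/mL final (0.2% DMSO, 0.4% acetonitrile final) and incubated at 37°C. Aliquots were snap-frozen at time points over 4 h (n=3 per time point). Quantified by LC-MS against a same-species blank-plasma calibration with a leucine enkephalin internal standard.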

[6] = molecular target: T2, Sodium- and chloride-dependent glycine transporter 2 (Homo sapiens, UniProt Q9Y345); assay: Inhibition of recombinant human GlyT2a expressed in Xenopus laevis oocytes assessed as reduction in channel current by two-electrode voltage clamp electrophysiology; assay type: cell-based
T2 sequence (Q9Y345 whole entry): T1 sequence (whole entry)

[7] = Drug degradation in human plasma at 1000 ng/ml measured over 240 mins by LC-MS/MS analysis; assay type: ADME, cell-free; settings: read-out: Drug degradation; outline: as §3
GlyT2 (Homo sapiens) = assay: Inhibition of recombinant human GlyT2a expressed in expressed in Xenopus laevis oocytes assessed as reduction in [3H]glycine uptake at 0.1 to 1 uM pretreated for 2 mins followed by [3H]glycine addition and measured after 30 mins by scintillation counting method
[8] = molecular target: T3, Sodium- and chloride-dependent glycine transporter 1 (Homo sapiens) (UniProt P48067); assay: Inhibition of recombinant human GlyT1b expressed in Xenopus laevis oocytes assessed as reduction in [3H]glycine uptake at 0.1 to 1 uM pretreated for 2 mins followed by [3H]glycine addition and measured after 30 mins by scintillation counting method; assay type: cell-based
T3 sequence (whole entry): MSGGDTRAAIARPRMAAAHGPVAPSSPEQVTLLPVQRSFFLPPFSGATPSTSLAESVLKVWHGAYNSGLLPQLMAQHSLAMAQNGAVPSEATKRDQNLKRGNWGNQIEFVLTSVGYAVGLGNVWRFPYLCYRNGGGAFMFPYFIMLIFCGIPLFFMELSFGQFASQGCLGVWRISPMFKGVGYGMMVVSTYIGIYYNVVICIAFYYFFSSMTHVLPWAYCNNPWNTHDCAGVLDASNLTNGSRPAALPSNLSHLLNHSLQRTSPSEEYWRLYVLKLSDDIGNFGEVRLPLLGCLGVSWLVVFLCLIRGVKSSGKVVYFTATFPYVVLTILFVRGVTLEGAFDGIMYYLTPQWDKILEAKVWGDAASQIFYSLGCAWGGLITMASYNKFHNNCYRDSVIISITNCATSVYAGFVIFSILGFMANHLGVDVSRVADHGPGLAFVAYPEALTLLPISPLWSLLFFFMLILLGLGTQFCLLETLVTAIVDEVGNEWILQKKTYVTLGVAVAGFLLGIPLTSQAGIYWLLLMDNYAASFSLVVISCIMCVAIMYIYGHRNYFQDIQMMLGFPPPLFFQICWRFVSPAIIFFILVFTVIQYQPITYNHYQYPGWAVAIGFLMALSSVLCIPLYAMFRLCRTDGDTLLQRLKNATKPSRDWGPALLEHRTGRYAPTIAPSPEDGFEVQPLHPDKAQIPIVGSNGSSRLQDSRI

[9] = Drug degradation in human liver microsomes at 1 uM measured over 60 mins by LC-MS/MS analysis; assay type: ADME, Microsome; settings: read-out: Drug degradation; outline: as §1
[10] = molecular target: T4, Sodium- and chloride-dependent glycine transporter 1 (Homo sapiens, UniProt P48067); assay: Inhibition of recombinant human GlyT1b expressed in Xenopus laevis oocytes assessed as reduction in channel current by two-electrode voltage clamp electrophysiology; assay type: cell-based
T4 sequence (P48067 whole entry): T3 sequence (whole entry)

[11] = molecular target: T1, Sodium- and chloride-dependent glycine transporter 2 (Homo sapiens); assay: Inhibition of recombinant human GlyT2a expressed in Xenopus laevis oocytes assessed as reduction in channel current at 30 nM by two-electrode voltage clamp electrophysiology; assay type: cell-based; outline: as §2
[12] = Toxicity in Sprague-Dawley rat model of neuropathic pain assessed as induction of abdominal pain rat 30 mg/kg, ip administered as single dose measured up to 60 mins post injection; assay type: organism-based; settings: in vivo, 1 h
Outline: (§4)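 Male Sprague-Dawley rats underwent chronic nerve constriction surgery, and neuropathic pain developed over 14 days. Rats were housed in groups of 4 and acclimatised to test chambers. Single ip injection of drug or vehicle (1% DMSO, 10% Solutol HS15 in 0.9% saline). Adverse behaviours were scored over the post-injection period alongside von Frey testing, with vehicle as comparison.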

[13] = molecular target: T1, Sodium- and chloride-dependent glycine transporter 2 (Homo sapiens); assay: Slow reversible inhibition of recombinant human GlyT2a expressed in Xenopus laevis oocytes assessed as recovery of transport current at IC50 followed by compound wash out followed by glycine re-application at 5 mins intervals throughout wash time course and measured after 30 mins by two-electrode voltage clamp electrophysiology; assay type: cell-based; set-up: scale not given: the % may be the effect or the level left
[14] = Toxicity in Sprague-Dawley rat model of neuropathic pain assessed as induction of writhing behaviour rat 30 mg/kg, ip administered as single dose measured up to 60 mins post injection; assay type: organism-based; settings: in vivo, 1 h; outline: as §4
Rattus norvegicus = assay: Analgesic activity in Sprague-Dawley rat model of neuropathic pain assessed as reduction in allodynia at 30 mg/kg, ip administered as single dose measured after 90 mins post injection; assay type: functional, organism-based
Outline: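 Male Sprague-Dawley rats were tested 14 days after nerve-constriction surgery. Mechanical paw withdrawal threshold was measured with von Frey filaments (0.4–15.1 g) by the up-down method, bounded at 0.2 and 15 g. Rats got a single ip injection with vehicle of 1% DMSO, 10% Solutol HS15 in 0.9% saline. Testing ran at 15–360 min post-injection with Bonferroni comparisons against vehicle.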

[15] = Toxicity in Sprague-Dawley rat model of neuropathic pain assessed as induction of recumbent behaviour rat 30 mg/kg, ip administered as single dose measured up to 60 mins post injection; assay type: organism-based; settings: in vivo, 1 h; outline: as §4

Row | SMILES | t1/2 [1] [h] | Imax [2] [%] | Imax [3] [%] | Imax [4] [%] | t1/2 [5] [h] | IC50 [6] [nM] | metabolised at 4 h, 1000 ng/ml [7] [%] | inhibition (GlyT2 (Homo sapiens)) | inhibition [8] | metabolised at 1 h, 1 µM [9] [%] | IC50 [10] [nM] | Imax [11] [%] | Activity [12] | Activity [13] [%] | Activity [14] | Activity (Rattus norvegicus) | Activity [15]
1 | CCCCCCCC/C=C\CCCCCCCC(=O)N[C@@H](CCCCN)C(=O)O.Cl | 0.9 | 86.8 | 82.8 | 30.2 | 1.43 | 25.5 | < 15 | Active | inactive | < 15 | > 3000 | 62.4 |  |  |  |  | 
2 | COc1cc(C(=O)NCC2(N(C)C)CCCC2)cc(OC)c1OCc1ccccc1 |  | 93 |  |  |  |  |  |  |  |  |  |  | Toxic | 35 | Toxic | Active | Toxic
